# High-throughput results: PubChem, several laboratories
# NR1D1 modulator = modulators of Rev-erb alpha DNA binding, primary screen, biochemical, FITC-DNA, fluorescence polarization, uHTS. AID 1259318, 2017. Rev-erbα–FITC-DNA binding, 90 min. 0.79% of 370,000 active. activity, % at 10 µM;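 active = activity above about 14%, limit read from the data; passing the limit was not always enough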;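 also: 0% = DMSO wells with 35 nM protein and 100% = DMSO wells with 750 nM protein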
# Target sequence (P20393 whole entry, looked up): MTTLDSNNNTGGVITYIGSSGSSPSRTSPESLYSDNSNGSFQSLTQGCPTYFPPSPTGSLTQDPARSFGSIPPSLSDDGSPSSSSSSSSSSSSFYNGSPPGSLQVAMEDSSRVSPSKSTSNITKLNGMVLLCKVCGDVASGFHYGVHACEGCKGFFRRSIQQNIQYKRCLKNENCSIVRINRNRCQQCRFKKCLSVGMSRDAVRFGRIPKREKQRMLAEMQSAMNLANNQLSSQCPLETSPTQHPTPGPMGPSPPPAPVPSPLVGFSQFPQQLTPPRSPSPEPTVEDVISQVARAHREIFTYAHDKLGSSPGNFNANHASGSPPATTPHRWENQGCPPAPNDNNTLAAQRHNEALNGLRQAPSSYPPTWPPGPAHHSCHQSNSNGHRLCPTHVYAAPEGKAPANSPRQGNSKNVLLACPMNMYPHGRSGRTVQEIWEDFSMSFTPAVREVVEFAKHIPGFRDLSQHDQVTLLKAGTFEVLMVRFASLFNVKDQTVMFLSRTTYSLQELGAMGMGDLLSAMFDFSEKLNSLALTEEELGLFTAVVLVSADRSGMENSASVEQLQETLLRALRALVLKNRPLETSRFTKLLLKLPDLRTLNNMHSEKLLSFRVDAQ
# TPT1 inh = Candida albicans TPT1 enzyme inhibitors, primary screen, biochemical, fluorescence polarization | tRNA 2'-phosphotransferase TPT1 (Candida albicans SC5314) | recombinant caTPT1, FP RNA substrate dephosphorylation | inhibition, % at 5 µM | 0.81% of 300,000 active | AID 1962, 2009;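 active = inhibition above the mean of all tested compounds plus 3 SD, set per screening campaign, cut at about 24% in these data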;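 also: plate controls were DMSO alone for no effect and ferristatin control at 100 nM for full effect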
# HNF4A DNA FP = change in binding of human HNF4A to DNA, primary screen, biochemical, fluorescence polarization, FITC-DNA; Hepatocyte nuclear factor 4-alpha (Homo sapiens), P41235; 1 h; activity change, % at 10 µM; 0.3% of 360,000 active; in the data active = activity change above about 30%, passing the limit was not always enough
# CSN inh = inhibitors of CSN-mediated cullin deneddylation, primary screen, biochemical, fluorescence polarization, uHTS | COP9 signalosome complex subunit 5 (Homo sapiens), Q92905 | Purified CSN, SCF-Nedd8-OG deneddylation | inhibition, % at 12.5 µM | 0.38% of 360,000 active | AID 651999, 2013;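 active = pattern-corrected inhibition above about 35%, with an unprinted fluorescence ratio check between 0.5 and 1.5, limit read from the data, passing the limit was not always enough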;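 also: 0% = enzyme with substrate and 100% = substrate without enzyme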
#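 Test system: Human Csn5 produced in HEK293T cells | Compound: 12.5 µM single point | Times: 90 min, room temperature | Signal: Fluorescence polarization readout | Read-out basis: % inhibition of substrate cleavage by Csn5 | Controls: no-enzyme wells high, enzyme-with-substrate wells low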
# Rev-erbA confirm = modulators of Rev-erb alpha DNA binding, confirmation, biochemical, FITC-DNA, fluorescence polarization, single point | 90 min | shares compounds with NR1D1 modulator | activation, % at 25 µM | 61% of 3,000 active;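 active = activation at or above a set limit, or at least 3 SD above the negative control mean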;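 also: 0% = 35 nM protein with DMSO and 100% = 750 nM protein high control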
# RORg counter = modulation of RORgamma DNA binding, dose response, counter-screen for Rev-erb alpha modulator project, biochemical, fluorescence polarization, FITC-DNA; 8% of 910 active; purified RORgamma protein-FITC-DNA binding; shares compounds with NR1D1 modulator; IC50, µM;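 active = Compounds whose fitted half-maximal concentration for disrupting protein-DNA binding is below 10 micromolar; the record names Rev-erb in its text, so the target is in doubt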
# Active calls of the source: *; i = inactive; x = no result shown. An excerpt weighted towards active compounds, which were near 1.7% of everything screened.
SMILES,NR1D1 modulator,TPT1 inh,HNF4A DNA FP,CSN inh,Rev-erbA confirm,others
Cc1cccc(C)c1NC(=O)CSc1ncnc2[nH]ncc12,23.1*,x,5.2,0.7,18.3*,
CCC(=O)Nc1cccc(-c2cc3ccccc3oc2=O)c1,3.5,2.0,3.3,7.3,x,
O=C(OCC(=O)N1CCN(S(=O)(=O)c2ccc(Cl)cc2)CC1)c1cc(Br)ccc1O,121.3*,3.2,2.2,-6.7,80.1*,RORg counter=i
Cc1cccc(C(=O)NC(=S)Nc2ccccc2C(F)(F)F)c1,-0.9,-0.2,-4.0,-11.4,x,
CC(C)c1ccc(NC(=O)OC2CCC23CCC(c2ccccc2)CC3)cc1 (centres undefined),-0.2,x,x,x,x,
CCCCCCSc1ccc(-c2nc3cnccn3c2NCCCC)cc1,24.6*,x,9.3,0.1,14.2,
COc1ccc(-c2nn(C)c3sc(C(=O)NCc4ccco4)cc23)cc1OC,58.3*,-0.1,0.7,0.6,51.7*,RORg counter=i
N#Cc1ccc(-c2nc3ccc(Br)cn3c2Cc2ccccc2)cc1,21.9*,x,-0.9,3.3,14.3*,
COc1cc(C(C)=O)ccc1OCC(=O)NC(=O)Nc1ccc(C)cc1C,28.4*,x,-2.2,4.4,-5.7,
COc1ccccc1C(=O)Nc1ccc2oc(-c3ccc(F)cc3)nc2c1,36.5*,1.8,-0.7,23.1,32.9*,RORg counter=i
COc1cc(C(=O)NCc2ccncc2)cc(OC)c1OC,-8.6,0.7,0.8,-10.1,x,
CCCCCCCCCCOc1cc2c(=O)c(C(=O)OCC)c[nH]c2cc1OCC,-0.4,x,x,x,x,
COc1ccc(OC)c2c1sc(=NC(=O)C(C)(C)C)n2C,-1.1,-3.3,1.1,1.7,x,
CCCC(=O)N1CCC(NS(=O)(=O)c2ccc3c(c2)CCN3C(C)=O)CC1,-5.7,x,x,x,x,
NS(=O)(=O)c1ccc(CCNc2ccn3nc(-c4ccccc4)cc3n2)cc1,-0.5,x,1.1,-2.6,x,
COc1cccc(C2NC(=O)c3sc(=S)n(-c4ccccc4)c3N2)c1 (centres undefined),2.3,-2.4,0.3,11.1,x,
CC1CN(c2ccnc3cc(Cl)ccc23)CCN1C(=O)c1ccc(Cl)cc1 (centres undefined),1.3,x,x,x,x,
CCc1ccc(C(=O)COC(=O)c2ccc(-c3nnc(-c4ccccc4)o3)cc2)cc1,23.5*,-2.1,-3.7,1.2,8.5,
CCOC(=O)CSc1nc2cc3c(cc2cc1C#N)OCCO3,75.2*,-6.8,0.5,-2.0,30.9*,RORg counter=0.657*
Cc1cc(C)c(C)c(S(=O)(=O)N2CCSCC2)c1C,18.6*,-1.2,-1.9,-2.8,14.1,
Cc1sc2nc(N3CCOCC3)[nH]c(=O)c2c1-c1ccccc1,93.8*,1.1,0.1,2.4,128.3*,RORg counter=>40
O=C(Nc1ccc(F)cc1)c1cc(-c2ccncc2)nc2c(Cl)cccc12,23.7*,5.0,4.8,7.1,9.3,
CCCNC(=O)N1CC[C@H]2[C@@H]1c1cc(-c3ccc(F)cc3)ccc1N(C)[C@H]2CO,-0.9,x,x,x,x,
CC1(C)OC(=O)C2=C(CC(CCc3ccccc3)OC2c2cccc(C(F)(F)F)c2)O1 (centres undefined),-2.6,x,x,x,x,
CNc1ccc2c3c(cccc13)C(=O)N(C)C2=O,382.1*,-62.6,-91.0,-73.6,339.1*,RORg counter=>40
SMILES,NR1D1 modulator,TPT1 inh,HNF4A DNA FP,CSN inh,Rev-erbA confirm,others
Cc1cc2cc3c(cc2nc1SCC(=O)N1CCOCC1)OCO3,-2.2,-2.1,2.5,2.2,x,
CCn1c(=NC(=O)C2COc3ccccc3O2)sc2c(OC)ccc(OC)c21 (centres undefined),46.5*,-1.9,-1.4,-1.4,17.8,
O=C(OCC(=O)N1CCCc2ccccc21)c1cc(Br)ccc1O,36.1*,3.5,1.3,-0.5,26.3*,
CCCCCc1ccc(OCCCC[n+]2ccc(C)cc2)c(CCCCC)c1,21.2*,-0.3,1.5,0.0,25.2*,
Cc1[nH]nc2c1C(c1ccc(Br)cc1)N(Cc1ccccc1)C2=O (centres undefined),-7.8,x,x,x,x,
CC(C)(C)c1ccc(-c2nnc3sc(-c4ccccn4)nn23)cc1,21.8*,2.9,-1.6,-2.5,21.0*,
COc1cc(-c2cc(-c3ccccc3)nc(SCC(=O)Nc3nccs3)c2C#N)cc(OC)c1OC,72.1*,13.5,0.2,4.4,14.9,
Cn1cc(C2NC(=O)c3ccccc3N2)c2ccccc21 (centres undefined),24.8*,x,0.6,-5.3,17.8*,
CCOC(=O)CSc1nc(N)c(C#N)cc1C#N,-2.2,2.0,8.8,-0.8,x,
O=C(NN=Cc1ccccc1O)C(=O)Nc1ccc(F)cc1,4.5,x,x,x,x,
Cc1sc2ncnc(SCC(=O)N3c4ccccc4Sc4ccc(Cl)cc43)c2c1C,131.6*,-0.2,3.2,-3.1,17.1*,
C=CCNC(=O)C1CCN(c2cncnc2)CC1,-9.0,x,x,x,x,
Cc1sc(NC(=O)c2ccccc2)c(C(=O)c2ccccc2)c1C,-0.1,-3.8,0.5,-15.1,x,
CN1C(=O)c2cccc3c(Br)ccc(c23)C1=O,6.5,-4.9,-0.6,4.7,x,
Cc1c(C)n(Cc2ccc(-c3ccccc3C(=O)O)cc2)c2ccc(C(=O)N[C@@H](C)c3ccc(Br)cc3)cc12,-3.2,x,x,x,x,
CC(=O)CSc1ncnc2c1oc1ccccc12,-3.8,-1.5,-2.8,0.6,x,
CC1Cc2ccccc2N1C(=O)COC(=O)c1cc(Br)ccc1O (centres undefined),34.9*,1.2,0.1,1.4,24.8*,
CCn1ncc(Br)c1C(=O)Nc1ccccc1OC,-2.1,-3.4,-3.4,-3.6,x,
CCOC(=O)Nc1ccc2c(COC(=O)c3ccccc3O)cc(=O)oc2c1,8.6,1.7,4.6,1.6,x,
Cc1cc(-c2ccccc2)[nH]c(=O)c1S(=O)(=O)c1ccc(Cl)cc1,51.0*,-1.2,2.4,-4.8,20.8*,
O=S1(=O)CC2c3ccccc3CCN2CN1Cc1ccc(F)cc1 (centres undefined),-3.8,x,x,x,x,
COc1cc(C(=O)Nc2ccc(NC(=O)c3ccccc3)nc2)cc(OC)c1OC,-7.8,-0.9,-2.6,-6.3,x,
COc1ccc(C(=O)c2sc3nc(C)cc(-c4cccs4)c3c2N)cc1,-2.0,x,29.6,10.1,x,
N#Cc1c(N)nc(Sc2ccc(Cl)cc2)c(C#N)c1-c1ccccc1Cl,63.5*,6.0,-4.3,3.7,43.3*,RORg counter=i
OCC1OC(C(N=Nc2ccccc2)=NNc2ccccc2)C(O)C1O (centres undefined),-1.1,x,x,x,x,
